Hits are enriched below; roughly 2.7% of the tested compounds scored in any of these assays.
ARFGAP1 inhibitor = inhibits rat ARF GTPase activating protein 1; Q62848; Arfgap1-stimulated ARF1 GTP hydrolysis, GDP FP detection; inhibition, % at 16.5 µM; hit rate 0.26% among 360,000;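 active = inhibition above a per-plate limit, mean inhibition of low control wells plus 3 SD, cut at about 25% in these data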;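 also: 0% = DMSO wells with enzyme and 100% = wells lacking Arfgap1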
Target sequence (Q62848 1-136 limits assumed): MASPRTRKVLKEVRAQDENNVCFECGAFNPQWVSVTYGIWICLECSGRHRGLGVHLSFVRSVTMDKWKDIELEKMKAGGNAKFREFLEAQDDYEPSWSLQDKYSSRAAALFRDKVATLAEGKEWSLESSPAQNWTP
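Assay system: purified rat His6-Arfgap1 residues 1-136 (GAP domain); Reagent: human Δ17 ARF1 bound to GTP; Dosing: 16.5 µM single point, 1.26% DMSO; Times: GTP hydrolysis reaction 2 h at 25 °C; Signal: FP, GDP Alexa 633 tracer displaced from anti-GDP antibody, 620/688 nm; Measure: % inhibition from polarization.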
NR1D1 modulator = modulators of human Rev-erb alpha DNA binding; P20393; Rev-erbα–FITC-DNA binding, fluorescence polarization, 90 min; activity, % at 10 µM; hit rate 0.79% among 370,000;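 active = activity above about 14%, limit read from the data; passing the limit was not always enough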;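 also: 0% = DMSO wells with 35 nM protein and 100% = DMSO wells with 750 nM protein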
MsrA inh = bovine MsrA inhibition | purified bovine MsrA, absorbance read-out | inhibition, % at 15.5 µM | hit rate 0.75% among 360,000 | AID 651718; in the data active = inhibition above about 4.5%;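 also: 0% = vehicle wells with enzyme and 100% = reference inhibitor wells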
sPLA2-III inh = Blocks human group III sPLA2 activity; Q9NZ20; QFRET BODIPY PC-A2 liposome hydrolysis, fluorescence; inhibition, % at 12.2 µM; hit rate 0.56% among 370,000;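 active = inhibition above mean plus 3 SD of compounds lying within the high and low control bounds, cut at about 19% in these data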;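 also: 0% = median of test compound wells and 100% = no enzyme DMSO wells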
bovine MsrA act = activators of bovine methionine sulfoxide reductase A; AID 602163; activation, % at 10.6 µM; hit rate 0.3% among 360,000; purified bovine MsrA, absorbance read-out; in the data active = activation above about 7.5%;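 also: 0% = vehicle and 100% = reference activator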
ASAP1 inh = ASAP1 ArfGAP inhibition; Q9ULH1; ASAP1-stimulated ARF1 GTP hydrolysis, GDP FP detection; inhibition, % at 16.5 µM; hit rate 0.19% among 360,000; in the data active = inhibition above about 25%;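 also: 0% = vehicle with enzyme and substrate and 100% = no enzyme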
Target sequence (Q9ULH1 325-724 limits assumed): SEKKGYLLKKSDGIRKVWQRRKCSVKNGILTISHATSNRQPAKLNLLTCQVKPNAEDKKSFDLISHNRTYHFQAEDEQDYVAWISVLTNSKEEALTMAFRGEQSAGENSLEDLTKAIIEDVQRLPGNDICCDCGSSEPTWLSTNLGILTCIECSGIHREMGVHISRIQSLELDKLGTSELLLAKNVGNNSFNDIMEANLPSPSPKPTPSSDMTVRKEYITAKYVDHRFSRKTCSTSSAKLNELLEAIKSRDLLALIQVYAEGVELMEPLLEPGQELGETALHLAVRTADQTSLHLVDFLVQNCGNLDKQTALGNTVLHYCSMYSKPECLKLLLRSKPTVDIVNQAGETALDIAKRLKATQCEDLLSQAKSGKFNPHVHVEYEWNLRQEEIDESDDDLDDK
hGIII sPLA2 conf = human GIII-sPLA2 inhibition, confirmation | shares compounds with sPLA2-III inh | recombinant hGIII-sPLA2, BODIPY PC-A2 QFRET fluorescence | inhibition, % at 12.2 µM | hit rate 34% among 2,000 | AID 743280;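 active = mean inhibition across triplicates above the hit cutoff set in the earlier primary screen, cut at about 19% in these data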;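 also: 0% = enzyme with DMSO and 100% = DMSO wells lacking enzyme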
BODIPY interf = counter-screen for HGIII-sPLA2 inhibitors: 535nm fluorescence interference; shares compounds with sPLA2-III inh; inhibition, % at 12.2 µM; BODIPY FL product fluorescence interference, QFRET; hit rate 8.5% among 2,000; AID 743282;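 active = average inhibition above the solvent-only control mean plus 3 SD, cut at about 6% in these data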;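 also: 0% = DMSO with substrate plus product and 100% = DMSO with substrate alone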
535nm interf DR = interferes with 535nm fluorescence in dose response counter-screen; IC50, µM; BODIPY FL product fluorescence interference, cell-free; shares compounds with sPLA2-III inh; 240 tested, under 10 active;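 active = IC50 at or below 10 µM; inactive = IC50 above 10 µM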
Numbers without * were called inactive; . = no result shown; ! = a repeat was not active.

SMILES	ARFGAP1 inhibitor	NR1D1 modulator	MsrA inh	sPLA2-III inh	bovine MsrA act	ASAP1 inh	hGIII sPLA2 conf	BODIPY interf	others
Cc1ccc(S(=O)(=O)N2[C@H](c3cccc(Cl)c3)CC(=O)[C@@H]3CN(S(=O)(=O)c4ccccc4C)[C@H](c4ccc(Cl)cc4)C[C@@H]32)cc1	14.2	-3.8	0.2	-1.7	-1.6	-2.5	.	.
COc1ccccc1Nc1c([N+](=O)[O-])cncc1[N+](=O)[O-]	6.8	-4.0	2.7	9.0	-1.5	1.8	.	.
COc1ccc(NC(=O)Cn2nnc(C(=O)NCc3ccc4c(c3)OCO4)c2N)cc1	-8.0	2.4	-0.7	-4.0	-8.4	3.2	.	.
Cc1ccc(C(=O)NC(=S)Nc2c(C)ccc3nsnc23)cc1	7.7	-0.6	0.4	23.4*	-3.6	-4.1	12.8	-6.7
Cc1cc(C)cc(C(=O)OCCCN(C)C2CN(Cc3cn(Cc4ccccc4C(F)(F)F)nn3)S(=O)(=O)C2)c1 (stereo not drawn)	.	3.5	.	-28.6	.	.	.	.
CCOc1ccccc1Oc1nc(-c2ccccc2O)nc2ccccc12	4.1	7.0	1.0	20.1*	-1.0	3.9	-15.5	-1.5
O=C(CSc1nc(=O)n2ccccc2n1)N1CCC(Cc2ccccc2)CC1	14.3	-0.9	1.3	7.4	-1.4	-6.4	.	.
Cc1ccn2c(Nc3ccccc3C)c(-c3ccccn3)nc2c1	13.4	-0.6	2.0	20.8*	-2.5	-10.8	30.1*	-20.7	535nm interf DR=>122
CC(C)(C)C(=O)C[n+]1ccc(C(N)=O)cc1	0.9	-5.7	-0.6	25.6*	0.3	-2.9	0.1	-2.9
O=C(NC(=S)Nc1ccc2oc(=O)ccc2c1)c1cc2ccccc2o1	9.4	-27.9	0.2	22.3*	-4.1	14.0	3.8	-1.9
COc1ccc(CCNC(=O)Nc2ccc3c(c2)[C@]2(CC(=O)N(CC(C)C)C2c2ccccc2)C(=O)N3C)cc1OC (stereo partly drawn)	.	0.6	.	-5.6	.	.	.	.
O=C(NCC1CCCO1)C(=O)NCC(c1ccco1)N1CCN(c2ccccc2)CC1 (stereo not drawn)	4.9	5.5	-0.4	18.1	-2.8	6.1	.	.
COc1cc(NC(=O)C2CCCN(S(=O)(=O)c3cccc4cccnc34)C2)cc(OC)c1 (stereo not drawn)	.	-4.1	.	-12.7	.	.	.	.
COc1cc(/C=N/n2c(COc3ccccc3)n[nH]c2=S)cc(OC)c1OC(C)=O	15.8	0.3	0.1	23.9*	1.1	2.4	16.7	-1.5
COc1cccc(Cn2ncc3c4sc(S(C)=O)cc4n(C)c3c2=O)c1 (stereo not drawn)	.	4.7	.	3.3	.	.	.	.
COC(CNC(=O)c1ccc(N2CCC3(CC2)OCCO3)c([N+](=O)[O-])c1)OC	-5.2	4.3	0.6	23.0*	-1.4	5.3	2.9	-8.8
COc1ccc(-n2c(SCC(=O)c3ccc4ccccc4c3)nnc2-c2ccccc2)cc1	.	2.4	.	-11.2	.	.	.	.
CN(Cc1ccccc1Cl)C(=O)CN1C(=O)C2(OCCCO2)c2ccccc21	.	-1.7	.	-0.2	.	.	.	.
CCOC(=O)c1c(C)[nH]c(C(=O)COC(=O)COc2ccccc2C=O)c1C	-4.3	0.7	0.3	19.9*	-1.8	5.9	3.4	-14.2
COc1ccc(/C=C(\C)C(=O)c2c(C)cc(C)[nH]c2=O)cc1	9.8	2.2	2.7	-1.9	-3.9	8.4	.	.
CCC(C(=O)Nc1ccccc1N1CCCC1)c1ccccc1F (stereo not drawn)	.	-2.7	.	8.7	.	.	.	.
COc1cccc(-c2nc(CS(=O)(=O)CC(=O)NCCc3ccc(C)cc3)c(C)o2)c1	0.1	5.7	0.7	-21.3	0.1	13.3	.	.
CCC(Oc1ccc(C)c(C)c1)C(=O)N1CCCN(C)CC1 (stereo not drawn)	-5.7	0.2	-0.5	0.7	-1.1	10.0	.	.
O=C(N/N=C/c1ccncc1)c1cc2ccccc2cc1O	-8.2	3.0	3.8	-6.7	-0.5	13.5	.	.
CC(=S)/C=C1\Sc2ccccc2N1C	-4.2	1.1	2.5	3.1	-2.2	-8.3	.	.
SMILES	ARFGAP1 inhibitor	NR1D1 modulator	MsrA inh	sPLA2-III inh	bovine MsrA act	ASAP1 inh	hGIII sPLA2 conf	BODIPY interf	others
COc1ccc(N=Nc2nc(-c3ccccc3)c(-c3ccccc3)[nH]2)cc1	2.9	9.5	-0.6	27.7*	-1.6	14.4	30.1*	2.2	535nm interf DR=>122
O=C(NNC(=S)Nc1ccccc1)c1ccncc1	-2.8	-0.9	1.7	7.2	-0.5	4.9	.	.
COCC(=O)NCc1ccc2c(c1)cc(C)n2C	-7.4	-0.1	-0.3	-2.5	-7.5	12.5	.	.
CCN(CC)c1ccc(NC(=O)C2=CC=CN3CCS(=O)(=O)N=C23)cc1	-10.2	3.0	3.2	20.9*	-5.2	4.1	7.8	0.7
COC(=O)[C@H](C(C)C)N1Cc2nnn(CC3CCCCC3)c2-c2cc(F)ccc2S1(=O)=O	.	3.4	.	-1.1	.	.	.	.
FC(F)(F)c1ccccc1CN1CCCc2nc(-c3ccccc3)ccc21	8.6	0.5	0.9	26.7*	.	11.9	6.5	-1.4
CCOc1ccc(/C=N/Nc2cc(=O)n(C)c(=O)n2C)cc1	13.2	4.7	2.6	19.3*	0.4	2.8	11.0	-1.1
O=C(Cc1ccccc1)NNC(=S)NC(=O)c1cccs1	10.4	2.3	2.1	21.0*	2.7	-5.4	34.9*	-5.2	535nm interf DR=>122
COC(=O)c1ccccc1NC(=O)c1ccc(Cn2cc(Cl)cn2)o1	-4.0	3.7	1.4	-1.4	-3.5	-3.5	.	.
COc1ccc(-c2n[nH]c(=S)nc2-c2ccc(OC)cc2)cc1	10.3	3.5	1.7	19.4*	-1.7	0.0	25.7*	4.8
CCC[C@H](/C=C/C(=O)OC(C)(C)C)Sc1ccc(OC)cc1	.	7.4	.	3.5	.	.	.	.
COC(=O)[C@]12C[C@H](CC(=O)NCCc3ccccc3OC)C(=O)N(CCC3=CCCCC3)C1=C[C@H](C1CCCC1)O[C@@H]2C	.	-4.4	.	9.4	.	.	.	.
CCC(=O)Nc1ccc2c(c1)C(=O)c1ccccc1C2=O	3.5	-0.2	-0.5	4.6	-0.3	13.9	.	.
CC(C)C[C@@H]1COc2cc(Br)ccc2S(=O)(=O)N1Cc1cn(CCC2OCCCO2)nn1	.	3.5	.	22.5*	.	.	-0.2	-28.9
O=C(O)C1CC=CCC1C(=O)N1CCN(c2nc(-c3ccccc3Cl)c3cc(Br)ccc3n2)CC1 (stereo not drawn)	-1.0	2.8	0.0	23.9*	-1.9	-4.3	-20.1	-33.9
O=S(=O)(Nc1nc2ccccc2nc1N1CCN(c2ccccc2)CC1)c1ccc(F)cc1	-11.6	1.7	1.1	-15.2	-7.9	-1.1	.	.
CC(C)CN1C(=O)c2ccccc2C1(O)Cc1ccccc1 (stereo not drawn)	-9.0	5.5	-0.3	6.2	-4.8	5.6	.	.
O=C(Nc1c(-c2ccc(F)cc2)nc2ncccn12)C1CC1	.	1.4	.	-0.4	.	.	.	.
CC(=O)NN1C(=O)/C(=C2/Sc3ccc(Cl)cc3N2C)SC1=S	3.2	-11.3	1.1	20.0*	-5.0	-0.5	15.6	-0.5

Bioassay records from PubChem.
